Laboratory results as given in ChEMBL document CHEMBL4251655 (Eur J Med Chem, 2018).

How the values were obtained:
[1] = molecular target: cAMP-dependent protein kinase catalytic subunit alpha (Homo sapiens) (UniProt P17612); test: Inhibition of recombinant human His-tagged PRKACA expressed in Escherichia coli at 1 uM relative to control
In short: (§1)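 Forty-kinase selectivity panel; each compound tested at a single 1 µM concentration in the presence of 1 mM ATP; result given as percent inhibition.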

[2] = molecular target: T1, Tyrosine-protein kinase JAK3 (Homo sapiens) (UniProt P52333); test: Inhibition of recombinant human GST-tagged JAK3 expressed in baculovirus expression system at 1 uM relative to control; in short: as §1
T1 sequence (whole entry): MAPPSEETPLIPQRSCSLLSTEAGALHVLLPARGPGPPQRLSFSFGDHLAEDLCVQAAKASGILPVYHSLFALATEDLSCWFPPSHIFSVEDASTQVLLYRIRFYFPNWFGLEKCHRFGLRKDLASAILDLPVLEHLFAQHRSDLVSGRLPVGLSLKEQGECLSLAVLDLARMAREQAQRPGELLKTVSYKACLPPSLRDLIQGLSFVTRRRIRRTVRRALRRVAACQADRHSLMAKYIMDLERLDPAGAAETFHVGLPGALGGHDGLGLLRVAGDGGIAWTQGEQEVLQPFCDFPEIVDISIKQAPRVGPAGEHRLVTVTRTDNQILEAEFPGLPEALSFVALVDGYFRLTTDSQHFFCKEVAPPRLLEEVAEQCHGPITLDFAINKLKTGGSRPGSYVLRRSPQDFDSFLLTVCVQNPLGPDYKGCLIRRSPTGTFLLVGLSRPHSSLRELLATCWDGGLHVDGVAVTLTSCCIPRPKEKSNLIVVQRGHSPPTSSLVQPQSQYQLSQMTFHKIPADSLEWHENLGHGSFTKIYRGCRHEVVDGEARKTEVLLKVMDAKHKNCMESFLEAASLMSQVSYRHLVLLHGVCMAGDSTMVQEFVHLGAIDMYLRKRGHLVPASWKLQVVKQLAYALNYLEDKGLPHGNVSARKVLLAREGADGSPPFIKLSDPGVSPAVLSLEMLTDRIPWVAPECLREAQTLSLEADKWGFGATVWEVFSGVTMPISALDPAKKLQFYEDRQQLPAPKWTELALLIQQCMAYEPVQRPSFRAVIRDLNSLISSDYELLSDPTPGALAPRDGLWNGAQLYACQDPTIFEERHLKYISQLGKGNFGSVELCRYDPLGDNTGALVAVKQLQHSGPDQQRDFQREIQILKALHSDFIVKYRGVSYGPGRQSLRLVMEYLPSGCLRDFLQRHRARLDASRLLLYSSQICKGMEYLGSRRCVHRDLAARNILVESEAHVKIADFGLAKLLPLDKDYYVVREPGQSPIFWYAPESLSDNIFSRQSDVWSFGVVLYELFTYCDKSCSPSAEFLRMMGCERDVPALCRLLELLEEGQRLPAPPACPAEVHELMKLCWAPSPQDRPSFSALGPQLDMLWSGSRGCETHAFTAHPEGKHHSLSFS

[3] = molecular target: T2, Serine/threonine-protein kinase TAO2 (Homo sapiens) (UniProt Q9UL54); test: Inhibition of recombinant human GST-tagged TAOK2 expressed in baculovirus expression system at 1 uM relative to control; in short: as §1
T2 sequence (whole entry): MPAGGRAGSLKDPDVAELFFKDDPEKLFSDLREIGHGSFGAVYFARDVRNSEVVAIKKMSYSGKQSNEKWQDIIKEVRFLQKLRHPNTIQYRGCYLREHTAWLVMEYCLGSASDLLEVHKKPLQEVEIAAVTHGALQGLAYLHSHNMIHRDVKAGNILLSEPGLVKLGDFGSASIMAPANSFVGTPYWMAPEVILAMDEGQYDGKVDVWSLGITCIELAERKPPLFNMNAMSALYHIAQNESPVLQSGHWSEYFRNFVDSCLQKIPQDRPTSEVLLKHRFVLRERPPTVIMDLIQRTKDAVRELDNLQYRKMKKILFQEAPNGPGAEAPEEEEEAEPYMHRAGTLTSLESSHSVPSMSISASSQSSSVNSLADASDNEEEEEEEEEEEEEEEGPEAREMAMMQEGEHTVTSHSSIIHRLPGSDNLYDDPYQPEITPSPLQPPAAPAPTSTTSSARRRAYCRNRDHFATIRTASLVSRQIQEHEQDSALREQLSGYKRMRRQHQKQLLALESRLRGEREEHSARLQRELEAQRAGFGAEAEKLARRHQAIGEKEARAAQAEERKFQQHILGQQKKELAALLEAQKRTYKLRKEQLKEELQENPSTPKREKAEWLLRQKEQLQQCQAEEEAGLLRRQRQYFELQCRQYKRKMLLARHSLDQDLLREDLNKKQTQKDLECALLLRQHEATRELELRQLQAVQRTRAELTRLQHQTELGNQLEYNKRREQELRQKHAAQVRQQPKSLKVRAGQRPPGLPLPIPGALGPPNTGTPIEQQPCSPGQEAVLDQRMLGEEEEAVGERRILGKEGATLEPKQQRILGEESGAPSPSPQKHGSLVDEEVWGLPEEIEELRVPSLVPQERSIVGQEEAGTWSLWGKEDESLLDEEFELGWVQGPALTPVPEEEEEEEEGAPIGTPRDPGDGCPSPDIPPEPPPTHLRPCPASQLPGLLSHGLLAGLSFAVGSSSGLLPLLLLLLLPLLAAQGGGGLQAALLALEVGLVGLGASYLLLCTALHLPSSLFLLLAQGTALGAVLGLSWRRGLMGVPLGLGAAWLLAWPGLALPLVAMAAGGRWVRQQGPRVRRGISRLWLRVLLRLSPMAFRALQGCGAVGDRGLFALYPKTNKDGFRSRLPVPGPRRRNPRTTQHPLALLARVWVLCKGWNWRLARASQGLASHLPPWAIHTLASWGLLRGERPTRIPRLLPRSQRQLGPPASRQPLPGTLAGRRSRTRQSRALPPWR

[4] = molecular target: CDK2/Cyclin A2 (Homo sapiens) (UniProt P24941+P20248); test: Inhibition of recombinant full length human His-tagged CDK2/Cyclin-A expressed in baculovirus expression system at 1 uM relative to control; in short: as §1
[5] = molecular target: Fibroblast growth factor receptor 1 (Homo sapiens) (UniProt P11362); test: Inhibition of recombinant human His-tagged FGFR1 cytoplasmic domain expressed in baculovirus expression system at 1 uM relative to control; in short: as §1
Fibroblast growth factor receptor 1 (Homo sapiens), sequence (P11362 22-822 limits assumed): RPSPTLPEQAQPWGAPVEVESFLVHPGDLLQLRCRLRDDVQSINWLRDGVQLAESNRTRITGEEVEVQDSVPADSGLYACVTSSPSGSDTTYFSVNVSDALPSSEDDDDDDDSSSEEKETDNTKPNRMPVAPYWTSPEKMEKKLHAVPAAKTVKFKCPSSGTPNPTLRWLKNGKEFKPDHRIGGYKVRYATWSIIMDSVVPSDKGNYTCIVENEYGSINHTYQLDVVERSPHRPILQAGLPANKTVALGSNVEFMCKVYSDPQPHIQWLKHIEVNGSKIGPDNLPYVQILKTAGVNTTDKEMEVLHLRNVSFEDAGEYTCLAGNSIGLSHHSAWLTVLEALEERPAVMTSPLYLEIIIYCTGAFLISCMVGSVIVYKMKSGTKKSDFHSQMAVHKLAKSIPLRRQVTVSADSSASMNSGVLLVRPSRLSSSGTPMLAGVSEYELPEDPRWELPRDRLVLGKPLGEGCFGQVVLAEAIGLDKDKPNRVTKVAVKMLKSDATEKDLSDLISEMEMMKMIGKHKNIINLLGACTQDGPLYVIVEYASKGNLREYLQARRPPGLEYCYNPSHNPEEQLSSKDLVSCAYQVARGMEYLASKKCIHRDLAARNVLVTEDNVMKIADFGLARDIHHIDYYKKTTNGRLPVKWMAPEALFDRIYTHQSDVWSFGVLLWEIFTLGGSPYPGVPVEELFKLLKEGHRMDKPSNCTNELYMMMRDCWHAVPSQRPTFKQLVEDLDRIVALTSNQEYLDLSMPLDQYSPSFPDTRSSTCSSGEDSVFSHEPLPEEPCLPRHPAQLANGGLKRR

Row | Structure (SMILES) | inhibition [1] | inhibition [2] | inhibition [3] | inhibition [4] | inhibition [5]
1 | COc1ccc(S(C)(=O)=O)cc1C(=O)Nc1cccc(-c2nncn2C(C)C)n1 | -5% | 12% | 0% | 4% | –
2 | COc1cc(C)c(C(N)=O)cc1C(=O)Nc1cccc(-c2nncn2C(C)C)n1 | -1% | 3% | 17% | 57% | 2%
3 | COc1ccc(C(N)=O)cc1C(=O)Nc1cccc(-c2nncn2C(C)C)n1 | -1% | – | 11% | 33% | -2%
4 | COc1cc(C)c(S(N)(=O)=O)cc1C(=O)Nc1cccc(-c2nncn2C(C)C)n1 | 1% | 16% | -3% | 5% | 2%
5 | COc1ccc(S(N)(=O)=O)cc1C(=O)Nc1cccc(-c2nncn2C(C)C)n1 | – | -8% | -1% | 5% | -6%
6 | COc1cc(C)c(S(C)(=O)=O)cc1C(=O)Nc1cccc(-c2nncn2C(C)C)n1 | 3% | 0% | 2% | 2% | 2%
